Experiments:
[1] = test system: Homo sapiens; assay: Toxicity in healthy human assessed as occurrence of vomiting at 12.5 mg, po administered as single dose relative to control; format: organism-based; conditions: in vivo
[2] = test system: Homo sapiens; assay: Toxicity in healthy human assessed as occurrence of migraine at 25 mg, po administered as single dose relative to control; format: organism-based; conditions: in vivo
[3] = test system: Homo sapiens; assay: Toxicity in healthy human assessed as occurrence of increase in alanine aminotransferase level at 12.5 mg, po administered as single dose relative to control; format: organism-based; conditions: in vivo
[4] = test system: Homo sapiens; assay: Toxicity in healthy human assessed as occurrence of increase in alanine aminotransferase level at 75 mg, po administered as single dose relative to control; format: organism-based; conditions: in vivo
[5] = test system: Homo sapiens; assay: Toxicity in healthy human assessed as occurrence of herpes simplex at 12.5 mg, po administered as single dose relative to control; format: organism-based; conditions: in vivo
[6] = test system: Homo sapiens; assay: Toxicity in healthy human assessed as occurrence of herpes simplex at 100 mg, po administered as single dose relative to control; format: organism-based; conditions: in vivo
[7] = test system: Homo sapiens; assay: Toxicity in healthy human assessed as occurrence of frequent bowel movements at 75 mg, po administered as single dose relative to control; format: organism-based; conditions: in vivo
[8] = Half life in healthy human at 50 mg, po administered as single dose coadministered with 100 mg of ritonavir; format: ADME, organism-based; conditions: in vivo
[9] = Half life in high fat fed healthy human at 50 mg, po administered as single dose coadministered with 100 mg of ritonavir; format: ADME, organism-based; conditions: in vivo
[10] = Apparent volume of distribution in terminal phase in healthy human at 5 mg, po administered as single dose coadministered with 100 mg of ritonavir; format: ADME, organism-based; conditions: in vivo, read-out: Vz/F
Procedure, shortened: (§1)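 Healthy male volunteers, fasted overnight, got one oral dose of BILR 355 in PEG solution with 200 ml water. Ritonavir 100 mg was given 10 h before and again with the dose. Plasma was sampled (EDTA) from predose to 144 h and assayed by validated LC-MS/MS. Cmax and Vz/F came from noncompartmental analysis. Vss/F = CL/F·(MRTp.o. − 1/Ka), with Ka from compartmental modelling.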

[11] = Apparent volume of distribution in terminal phase in healthy human at 87.5 mg, po administered as single dose coadministered with 100 mg of ritonavir; format: ADME, organism-based; conditions: in vivo, read-out: Vz/F; procedure, shortened: as §1
[12] = Apparent volume of distribution at steady state in healthy human at 62.5 mg, po administered as single dose coadministered with 100 mg of ritonavir; format: ADME, organism-based; conditions: in vivo, read-out: Vss/F; procedure, shortened: as §1
[13] = Drug excretion in healthy human urine assessed as unchanged drug at 12.5 mg, po administered as single dose coadministered with 100 mg of ritonavir by high-pressure liquid chromatography-tandem mass spectrometry/mass spectrometry method; format: ADME, organism-based; conditions: read-out: Drug uptake
Procedure, shortened: (§2)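 Ritonavir 100 mg was given 10 h before and with one oral dose of BILR 355 in PEG solution. Urine was collected by weight as predose blank, then 0-6, 6-24 and 24-72 h, stored at −20°C and assayed by LC-MS/MS. fe = unchanged drug excreted (Ae) as a percentage of dose. Line 50: high-fat breakfast 30 min before dosing.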

[14] = Drug excretion in healthy human urine assessed as unchanged drug at 50 mg, po administered as single dose coadministered with 100 mg of ritonavir by high-pressure liquid chromatography-tandem mass spectrometry/mass spectrometry method; format: ADME, organism-based; conditions: read-out: Drug uptake; procedure, shortened: as §2
[15] = test system: Homo sapiens; assay: Ratio of AUC (0 to infinity) in human at 25 mg, po in presence of 100 mg of ritonavir to AUC (0 to infinity) in human at 25 mg, po; format: ADME, organism-based; conditions: in vivo
[16] = test system: Homo sapiens; assay: Ratio of AUC (0 to infinity) in human at 50 mg, po in presence of 100 mg of ritonavir to AUC (0 to infinity) in human at 50 mg, po; format: ADME, organism-based; conditions: in vivo
[17] = test system: Homo sapiens; assay: Toxicity in healthy human assessed as occurrence of aphthous stomatitis at 62.5 mg, po administered as single dose coadministered with 100 mg of ritonavir; format: organism-based; conditions: in vivo
[18] = test system: Homo sapiens; assay: Toxicity in healthy human assessed as occurrence of fatigue at 50 mg, po administered as single dose coadministered with 100 mg of ritonavir; format: organism-based; conditions: in vivo
[19] = AUC (0 to infinity) in healthy human at 25 mg, po administered as single dose; format: ADME, organism-based; set-up: dose 25 mg, route oral, time infinity; conditions: plasma
Procedure, shortened: (§3)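 Healthy male volunteers, six active plus two placebo per dose group, single oral dose in PEG solution with 200 ml water after overnight fast; breakfast 60 to 90 min post-dose. EDTA plasma sampled predose to 144 h. Assayed by validated LC-MS/MS after protein precipitation. Noncompartmental analysis, AUC by linear up/log down trapezoidal rule; Vss = CL/F·(MRTp.o. − 1/Ka).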

[20] = AUC (0 to last) in healthy human at 75 mg, po administered as single dose; format: ADME, organism-based; set-up: dose 75 mg, time 0 - last, route oral; conditions: plasma; procedure, shortened: as §3
[21] = Half life in healthy human at 5 mg, po administered as single dose; format: ADME, organism-based; conditions: in vivo
[22] = test system: Homo sapiens; assay: Ratio of Cmax in human at 25 mg, po in presence of 100 mg of ritonavir to Cmax in human at 25 mg, po; format: ADME, organism-based; conditions: in vivo
[23] = test system: Homo sapiens; assay: Ratio of half life in human at 25 mg, po in presence of 100 mg of ritonavir to half life in human at 25 mg, po; format: ADME, organism-based; conditions: in vivo
[24] = Renal clearance in healthy human at 5 mg, po administered as single dose by high-pressure liquid chromatography-tandem mass spectrometry/mass spectrometry method; format: ADME, organism-based, Kidney; conditions: in vivo, read-out: CL_renal (converted)
[25] = Renal clearance in healthy human at 25 mg, po administered as single dose by high-pressure liquid chromatography-tandem mass spectrometry/mass spectrometry method; format: ADME, organism-based, Kidney; conditions: in vivo, read-out: CL_renal (converted)
[26] = Renal clearance in healthy human at 50 mg, po administered as single dose by high-pressure liquid chromatography-tandem mass spectrometry/mass spectrometry method; format: ADME, organism-based, Kidney; conditions: in vivo, read-out: CL_renal (converted)
[27] = Drug excretion in healthy human urine assessed as unchanged drug at 25 mg, po administered as single dose by high-pressure liquid chromatography-tandem mass spectrometry/mass spectrometry method; format: ADME, organism-based; conditions: read-out: Drug uptake
Procedure, shortened: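 Urine was collected by weight after one oral dose of BILR 355 in PEG solution in fasted healthy males. Intervals were predose blank, 0-6, 6-24 and 24-72 h, with the bladder voided before each. Aliquots were stored at −20°C and assayed by LC-MS/MS. fe = amount of unchanged drug excreted (Ae) as a percentage of the administered dose.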

[28] = AUC (0 to infinity) in healthy human at 37.5 mg, po administered as single dose coadministered with 100 mg of ritonavir; format: ADME, organism-based; set-up: dose 37.5 mg, route oral, time infinity; conditions: plasma
Procedure, shortened: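 Healthy male volunteers, fasted. Ritonavir 100 mg given 10 h before and again together with single oral BILR 355 in PEG solution. EDTA plasma sampled predose to 144 h. LC-MS/MS assay after protein precipitation. Noncompartmental analysis, AUC by linear up/log down trapezoidal rule; Vss = CL/F·(MRTp.o. − 1/Ka).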

[29] = Cmax in healthy human at 12.5 mg, po administered as single dose coadministered with 100 mg of ritonavir by high-pressure liquid chromatography-tandem mass spectrometry/mass spectrometry method; format: ADME, organism-based; set-up: dose 12.5 mg, route oral; conditions: in vivo; procedure, shortened: as §1

half-life [8]: 11.5 h
half-life [9]: 11 h
Vd/F [10]: 153 L
Vd/F [11]: 114 L
Vd/F [12]: 113 L
dose excreted [13]: 6.37%
dose excreted [14]: 3.58%
Ratio [15]: 31.1
Ratio [16]: 15.5
AUC(0-inf) [19]: 142 ng·h/mL
AUC(0-t) [20]: 763 ng·h/mL
half-life [21]: 5.02 h
Ratio [22]: 5.4
Ratio [23]: 3.3
CL renal [24]: 4.52 mL/min
CL renal [25]: 11.5 mL/min
CL renal [26]: 9.15 mL/min
dose excreted [27]: 0.405%
AUC(0-inf) [28]: 5960 ng·h/mL
Cmax [29]: 74.1 ng/mL
SMILES: CCN1c2ncc(CCOc3cc[n+]([O-])c4ccccc34)cc2C(=O)N(C)c2cccnc21 [BILR 355]
Activity [1]: 0%
Activity [2]: 0%
Activity [3]: 0%
Activity [4]: 0%
Activity [5]: 0%
Activity [6]: 0%
Activity [7]: 16.7%
Activity [17]: 0%
Activity [18]: 0%
